The values below come from ChEMBL document CHEMBL1126564, “Synthesis and antimicrobial evaluation of a series of 7-[3-amino (or aminomethyl)-4-aryl (or cyclopropyl)-1-pyrrolidinyl]-4-quinolone- and -1,8-naphthyridone-3-carboxylic acids” (1993).

Structures are written as SMILES. Values after ≈ are worked out from the molar mass of the structure shown. A value given as a limit tells only on which side of the number the result lay.

Holding throughout (type): functional
Experiment [1] has as its system Staphylococcus aureus. Put plainly: Minimum inhibitory concentration against Staphylococcus aureus H-228. The conditions noted are these: Staphylococcus aureus; read-out: MIC. The gist of the method:
(§1)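 Standard microdilution method against a panel of five Gram-negative and five Gram-positive bacterial strains. The MIC (µg/mL) was recorded for each strain.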

For experiment [2], the system named is Escherichia coli. As to the kind of experiment: Minimum inhibitory concentration against Escherichia coli Vogel. The conditions noted are these: Escherichia coli; read-out: MIC. A digest of the protocol:
as §1

The test system of experiment [3] is Providencia rettgeri. As to the kind of experiment: Minimum inhibitory concentration against Providencia rettgeri M-1771. The conditions noted are these: Providencia rettgeri; read-out: MIC. A digest of the protocol:
as §1

Experiment [4] concerns Staphylococcus aureus. As to the kind of experiment: Minimum inhibitory concentration against Staphylococcus aureus UC-76. The conditions noted are these: Staphylococcus aureus; read-out: MIC. The gist of the method:
as §1

The subject of experiment [5] is Streptococcus pyogenes. As to the kind of experiment: Minimum inhibitory concentration against Streptococcus pyogenes C-203. The conditions noted are these: Streptococcus pyogenes; read-out: MIC. The gist of the method:
as §1

In experiment [6] the test system is Klebsiella pneumoniae. Put plainly: Minimum inhibitory concentration against Klebsiella pneumoniae MGH-2. The conditions noted are these: Klebsiella pneumoniae; read-out: MIC. A digest of the protocol: as §1
Experiment [7] deals with Enterococcus faecalis. Put plainly: Minimum inhibitory concentration against […] MGH-2. The note with it: Enterococcus faecalis; read-out: MIC. A digest of the protocol: as §1
Experiment [8] concerns Pseudomonas aeruginosa. Put plainly: Minimum inhibitory concentration against Pseudomonas aeruginosa UI-18. The note with it: Pseudomonas aeruginosa; read-out: MIC. A digest of the protocol: as §1
Experiment [9] deals with Enterobacter cloacae. Put plainly: Minimum inhibitory concentration against […] MA-2646. The conditions noted are these: Enterobacter cloacae; read-out: MIC. A digest of the protocol: as §1
In experiment [10] the test system is Streptococcus pneumoniae. Put plainly: Minimum inhibitory concentration against Streptococcus pneumoniae SV-1. The note with it: Streptococcus pneumoniae; read-out: MIC. The gist of the method:
as §1

Experiment [11] relates to Mus musculus. As to the kind of experiment: Median protective dose determined in acute lethal system infection caused by Streptococcus pyogenes C-203 in CD-1 mice (single dose sc). The conditions noted are these: read-out: PD50. A digest of the protocol: (§2)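 Acute lethal systemic infection in female Charles River CD-1 mice; compound given once, orally (po) or subcutaneously (sc), at the time of challenge. Median protective dose (PD50, mg/kg) derived from survival.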

Experiment [12] is filed under the species Mus musculus. Put plainly: Median protective dose determined in acute lethal system infection caused by Streptococcus pyogenes C-203 in CD-1 mice (single dose perorally). The note with it: po, read-out: PD50. A digest of the protocol:
as §2

Experiment [13] concerns Mus musculus. Put plainly: Median protective dose determined in acute lethal system infection caused by Escherichia coli vogel in CD-1 mice (single dose sc). The conditions noted are these: read-out: PD50. A digest of the protocol:
as §2

The species named for experiment [14] is Mus musculus. As to the kind of experiment: Median protective dose determined in acute lethal system infection caused by Escherichia coli vogel in CD-1 mice (single dose perorally). The note with it: po, read-out: PD50. The gist of the method: as §2

For orientation: MIC means the least concentration at which growth counts as inhibited. Turning to `COc1ccccc1C1CN(c2c(F)cc3c(=O)c(C(=O)O)cn(C4CC4)c3c2F)CC1N` (trans isomer), the MIC in [1] was determined as 0.05 µg/mL (≈ 0.11 µM); in [2] it was 0.2 µg/mL (≈ 0.439 µM); in experiment [3], 0.8 µg/mL (≈ 1.76 µM); in experiment [4] it was 0.025 µg/mL (≈ 0.0549 µM); in [5], 0.1 µg/mL (≈ 0.22 µM); in [6], 0.4 µg/mL (≈ 0.878 µM). In addition, the minimal inhibitory concentration (MIC) in experiment [7] was 0.1 µg/mL (≈ 0.22 µM); in [8], 3.1 µg/mL (≈ 6.81 µM); in experiment [9] it was 0.4 µg/mL (≈ 0.878 µM); in [10], 0.1 µg/mL (≈ 0.22 µM).
In the case of `NCC1CN(c2nc3c(cc2F)c(=O)c(C(=O)O)cn3C2CC2)CC1c1ccco1` (trans isomer), the MIC was found to be 0.05 µg/mL (≈ 0.121 µM) in experiment [1]; 0.1 µg/mL (≈ 0.242 µM) in [2]; 0.2 µg/mL (≈ 0.485 µM) in experiment [3]; 0.013 µg/mL (≈ 0.0315 µM) in experiment [4]; 0.05 µg/mL (≈ 0.121 µM) in [5]; 0.1 µg/mL (≈ 0.242 µM) in experiment [6]. The MIC in [7] was 0.05 µg/mL (≈ 0.121 µM); in [8] it was 0.4 µg/mL (≈ 0.97 µM); in [9] it was 0.2 µg/mL (≈ 0.485 µM); in experiment [10] it was 0.025 µg/mL (≈ 0.0606 µM). The ED50 in experiment [11] stood at 4.2 mg/kg; in experiment [12] it was 36 mg/kg.
`NC1CN(c2nc3c(cc2F)c(=O)c(C(=O)O)cn3C2CC2)CC1c1ccc(F)cc1` (trans isomer): the MIC amounted to 0.1 µg/mL (≈ 0.235 µM) in experiment [1]; 0.1 µg/mL (≈ 0.235 µM) in [2]; 0.4 µg/mL (≈ 0.938 µM) in experiment [3]; 0.025 µg/mL (≈ 0.0586 µM) in experiment [4]; 0.2 µg/mL (≈ 0.469 µM) in experiment [5]; 0.2 µg/mL (≈ 0.469 µM) in experiment [6]. In addition, the MIC in experiment [7] is 0.1 µg/mL (≈ 0.235 µM); in experiment [8] it was 1.6 µg/mL (≈ 3.75 µM); in experiment [9] it was 0.1 µg/mL (≈ 0.235 µM); in experiment [10], 0.2 µg/mL (≈ 0.469 µM). In addition, the ED50 in experiment [13] amounted to 9 mg/kg; in [14], 18 mg/kg.
For `NC1CN(c2cc3c(cc2F)c(=O)c(C(=O)O)cn3C2CC2)CC1C1CC1` (centres undefined), the MIC in [1] was 0.1 µg/mL (≈ 0.269 µM); in experiment [2] it was 0.05 µg/mL (≈ 0.135 µM); in experiment [3] it was 0.1 µg/mL (≈ 0.269 µM); in experiment [4], no more than 0.025 µg/mL; in experiment [5] it was 0.1 µg/mL (≈ 0.269 µM); in experiment [6], 0.05 µg/mL (≈ 0.135 µM). Also, the MIC in experiment [7] was found to be 0.1 µg/mL (≈ 0.269 µM); in [8] it was 0.8 µg/mL (≈ 2.15 µM); in [9], 0.1 µg/mL (≈ 0.269 µM); in experiment [10], 0.1 µg/mL (≈ 0.269 µM).
As for `NCC1CN(c2c(F)cc3c(=O)c(C(=O)O)cn(C4CC4)c3c2F)CC1c1ccc(N)cc1` (centres undefined), the MIC is 0.1 µg/mL (≈ 0.22 µM) in experiment [1]; 0.1 µg/mL (≈ 0.22 µM) in experiment [2]; 0.2 µg/mL (≈ 0.44 µM) in [3]; 0.025 µg/mL (≈ 0.055 µM) in experiment [4]; 0.05 µg/mL (≈ 0.11 µM) in experiment [5]; 0.2 µg/mL (≈ 0.44 µM) in experiment [6]. For the same molecule, the MIC in experiment [7] amounted to 0.05 µg/mL (≈ 0.11 µM); in [8], 1.6 µg/mL (≈ 3.52 µM); in experiment [9], 0.1 µg/mL (≈ 0.22 µM); in experiment [10], 0.05 µg/mL (≈ 0.11 µM).
As for `NC1CN(c2nc3c(cc2F)c(=O)c(C(=O)O)cn3C2CC2)CC1c1ccc(Cl)c(Cl)c1` (trans isomer), the MIC in experiment [1] was 0.1 µg/mL (≈ 0.21 µM); in experiment [2] it was 0.4 µg/mL (≈ 0.838 µM); in [3], 0.8 µg/mL (≈ 1.68 µM); in experiment [4], 0.05 µg/mL (≈ 0.105 µM); in experiment [5], 0.4 µg/mL (≈ 0.838 µM); in experiment [6], 0.4 µg/mL (≈ 0.838 µM). Besides, the minimum inhibitory concentration (MIC) in experiment [7] was 0.2 µg/mL (≈ 0.419 µM); in experiment [8], 3.1 µg/mL (≈ 6.49 µM); in [9], 0.4 µg/mL (≈ 0.838 µM); in experiment [10] it was 0.2 µg/mL (≈ 0.419 µM).
Turning to `Nc1c(F)c(N2CC(N)C(c3ccc(O)cc3)C2)c(F)c2c1c(=O)c(C(=O)O)cn2C1CC1` (trans isomer), the MIC in experiment [1] came to 0.05 µg/mL (≈ 0.11 µM); in experiment [2], 0.05 µg/mL (≈ 0.11 µM); in experiment [3] it was 0.1 µg/mL (≈ 0.219 µM); in experiment [4], 0.013 µg/mL (≈ 0.0285 µM); in experiment [5] it was 0.1 µg/mL (≈ 0.219 µM); in [6], 0.05 µg/mL (≈ 0.11 µM). The MIC in experiment [7] worked out at 0.05 µg/mL (≈ 0.11 µM); in experiment [8] it was 0.8 µg/mL (≈ 1.75 µM); in experiment [9], 0.05 µg/mL (≈ 0.11 µM); in experiment [10] it was 0.05 µg/mL (≈ 0.11 µM).
Take `COc1ccc(C2CN(c3nc4c(cc3F)c(=O)c(C(=O)O)cn4C3CC3)CC2N)cc1` (trans isomer): the MIC was determined as 0.1 µg/mL (≈ 0.228 µM) in experiment [1]; 0.1 µg/mL (≈ 0.228 µM) in [2]; 0.4 µg/mL (≈ 0.912 µM) in [3]; 0.05 µg/mL (≈ 0.114 µM) in experiment [4]; 0.1 µg/mL (≈ 0.228 µM) in experiment [5]; 0.2 µg/mL (≈ 0.456 µM) in [6]. Further, the MIC is 0.2 µg/mL (≈ 0.456 µM) in experiment [7], 1.6 µg/mL (≈ 3.65 µM) in [8], 0.1 µg/mL (≈ 0.228 µM) in experiment [9] and 0.1 µg/mL (≈ 0.228 µM) in [10].
For the molecule `COc1ccc(C2CN(c3c(F)cc4c(=O)c(C(=O)O)cn(C5CC5)c4c3F)CC2N)cc1` (trans isomer), the MIC amounted to 0.025 µg/mL (≈ 0.0549 µM) in [1]; 0.1 µg/mL (≈ 0.22 µM) in experiment [2]; 0.4 µg/mL (≈ 0.878 µM) in [3]; 0.013 µg/mL (≈ 0.0285 µM) in experiment [4]; 0.05 µg/mL (≈ 0.11 µM) in experiment [5]; 0.2 µg/mL (≈ 0.439 µM) in [6]. The MIC in experiment [7] was determined as 0.1 µg/mL (≈ 0.22 µM); in experiment [8], 1.6 µg/mL (≈ 3.51 µM); in experiment [9] it was 0.1 µg/mL (≈ 0.22 µM); in [10], 0.05 µg/mL (≈ 0.11 µM).
